Test [1] has as its target T1, Lanosterol synthase (Rattus norvegicus) (UniProt P48450).
T1 sequence (whole entry): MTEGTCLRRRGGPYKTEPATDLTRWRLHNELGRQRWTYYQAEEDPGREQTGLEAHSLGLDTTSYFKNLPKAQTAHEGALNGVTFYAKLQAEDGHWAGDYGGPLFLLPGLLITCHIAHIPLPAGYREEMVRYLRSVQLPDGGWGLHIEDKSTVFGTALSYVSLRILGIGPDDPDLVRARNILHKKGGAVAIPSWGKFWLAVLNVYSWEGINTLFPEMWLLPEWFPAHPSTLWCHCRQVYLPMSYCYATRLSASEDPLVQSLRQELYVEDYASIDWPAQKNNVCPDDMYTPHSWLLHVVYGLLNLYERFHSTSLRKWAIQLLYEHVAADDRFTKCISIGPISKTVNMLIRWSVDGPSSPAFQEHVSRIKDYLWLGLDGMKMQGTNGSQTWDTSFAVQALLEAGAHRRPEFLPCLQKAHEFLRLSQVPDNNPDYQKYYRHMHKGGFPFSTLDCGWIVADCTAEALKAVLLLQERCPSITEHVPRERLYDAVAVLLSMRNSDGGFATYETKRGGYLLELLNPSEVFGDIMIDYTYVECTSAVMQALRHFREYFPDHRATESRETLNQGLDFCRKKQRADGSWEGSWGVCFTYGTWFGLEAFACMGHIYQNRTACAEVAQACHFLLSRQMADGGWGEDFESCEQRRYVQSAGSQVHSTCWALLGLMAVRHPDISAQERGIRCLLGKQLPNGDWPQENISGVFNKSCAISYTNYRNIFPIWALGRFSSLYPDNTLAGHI
Kind of test: The in vivo assay of compound for inhibition of cholesterol biosynthesis was measured on Oxidosqualene-lanosterol cyclase of rat at 5 mg/kg.

The target of test [2] is T1, Lanosterol synthase (Rattus norvegicus). Kind of test: The in vivo assay of compound for inhibition of cholesterol biosynthesis was measured on Oxidosqualene-lanosterol cyclase of rat at 5 mg/kg. Format: functional, organism-based. Also noted: dose 5 mg/kg. The method, boiled down:
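Female rats (130 ± 20 g) on reverse lighting dosed orally in DMSO/HPMC; tritiated mevalonate (2.5 μCi) given 1 h later, rats killed after another 1 h. Liver extracts run on HPLC with radiodetection; peaks assigned against standard sterol intermediates' retention times; cholesterol synthesis inhibition from peak area, plus intermediate selectivity profile.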

In test [3] the target is T2, Lanosterol synthase (Rattus norvegicus, UniProt P48450).
T2 sequence (P48450 whole entry): T1 sequence (whole entry)
Kind of test: Inhibition of compound was measured on rat microsomal Oxidosqualene-lanosterol cyclase. The method, boiled down: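 Rat liver microsomes diluted in 50 mM phosphate buffer pH 7.4 with tween; compounds from DMSO stocks (10^-4 M, serial tenfold dilutions) preincubated with microsomes 10 min at 37 °C, then cold plus radiolabelled oxidosqualene added, 1 h incubation. Stopped with ethanolic KOH, heated 80 °C 2 h, hexane-extracted; inhibition from radiolabelled product.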

The target in test [4] is T3, Squalene synthase (Rattus norvegicus, UniProt Q02769).
T3 sequence (Q02769 whole entry): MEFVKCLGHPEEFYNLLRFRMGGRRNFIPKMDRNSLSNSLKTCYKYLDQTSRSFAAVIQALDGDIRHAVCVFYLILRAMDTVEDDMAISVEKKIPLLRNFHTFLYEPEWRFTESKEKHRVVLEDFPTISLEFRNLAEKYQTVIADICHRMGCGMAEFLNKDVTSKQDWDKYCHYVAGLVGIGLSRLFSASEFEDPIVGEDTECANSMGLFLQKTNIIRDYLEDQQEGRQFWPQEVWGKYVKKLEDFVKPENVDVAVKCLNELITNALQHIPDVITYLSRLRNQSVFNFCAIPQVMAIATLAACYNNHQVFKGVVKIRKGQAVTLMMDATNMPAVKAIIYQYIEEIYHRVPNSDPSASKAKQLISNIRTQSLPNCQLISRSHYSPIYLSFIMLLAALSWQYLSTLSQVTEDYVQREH
Kind of test: Compound was measured for the inhibition of rat microsomal squalene synthase enzyme.

The structures appear in SMILES notation.

The term inhibition denotes the percentage by which the read-out fell short of the control. In the case of `[O-][S+](c1ccc(Br)cc1)c1ccc(C#CC2(O)CN3CCC2CC3)cc1` (centres undefined), the inhibition in test [1] worked out at 83%. On to `O=C(c1ccc(Cl)cc1)c1ccc(OC2CN3CCC2CC3)cc1` (centres undefined), for which the inhibition in test [2] came out at 92%. Broadly, the IC50 is the concentration that inhibits the measured activity by half. Low values mean inhibition by little substance, high ones a need for much substance. `OC1(c2ccc(-c3ccccc3)cc2)CN2CCC1CC2` (centres undefined) showed a half-inhibitory concentration (IC50) in test [3] of more than 0.1 µM. `OC1(C#Cc2ccc(Sc3ccc(Br)cc3)cc2)CN2CCC1CC2` (centres undefined) returned an inhibition in test [1] of 79%.

On to `Brc1ccccc1SC1CN2CCC1CC2` (centres undefined), for which the inhibition in test [1] is less than 5%.

Compound `Brc1ccc(SC2CN3CCC2CC3)cc1` (centres undefined) returned an inhibition in test [1] of 47%. Turning to `O=C(/C=C1\CN2CCC1CC2)c1ccc(C(=O)c2ccc(Br)cc2)cc1`, the inhibition in test [2] stood at 84%. `O=C(c1ccc(Br)cc1)c1ccc(C#CC2(O)CN3CCC2CC3)cc1` (centres undefined) came in with an inhibition in test [1] of 59%. Compound `OC1(C#Cc2ccc(Oc3ccc(Br)cc3)cc2)CN2CCC1CC2` (centres undefined) displayed an inhibition in test [1] of 55%. For `C=CCc1cc(CCC(=O)OCC)ccc1C#CC1(O)CN2CCC1CC2` (centres undefined), the IC50 was more than 0.1 µM in test [3] and 0.006 µM in test [4]. In test [1], `Brc1cccc(SC2CN3CCC2CC3)c1` (centres undefined) had an inhibition of less than 5%. Still for that read-out and setting: then `O=C(c1ccc(C(F)(F)F)cc1)N1CCC(=Cc2ccc(C3=NCCO3)cc2)CC1`, with 98%; and `O=S(=O)(c1ccc(Br)cc1)c1ccc(C#CC2(O)CN3CCC2CC3)cc1` (centres undefined), with 94%.

These data come from ChEMBL document CHEMBL1132628, “Quinuclidine inhibitors of 2,3-oxidosqualene cyclase-lanosterol synthase: optimization from lipid profiles” (J Med Chem, 1999).
